High-throughput results: PubChem, Broad Institute
Sampled rows, rich in hits. Any-hit rate of the full collection: about 3.2%.
DENV2 CPE rescue: inhibitors of DENV2 cytopathic effect, primary screen, cell-based, plate reader, single concentration; DENV2-infected cells, cytopathic effect rescue; CPE inhibition, % at 9.99 µM; hit rate 1.7% among 350,000; AID 651640, 2012; in the data active = CPE inhibition above about 20%, passing the limit was not always enough; inconclusive = no clear call, values can overlap the other calls; tested in BHK-21 cells;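 note: 0% = median of neutral control wells and 100% = median of positive control wells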
Ecoli rRNA inh: reduced GFP signal of wild-type E. coli, primary screen, bacterial rRNA inhibitor project, GFP/RFP fluorescence, OD600, single point; E. coli WT GFP vs humanized-ribosome RFP mutants, 24 h; hits give low values; DMSO median 0, no signal -100; GFP signal change (wild-type ribosome), % (test concentration not listed); hit rate 1.6% among 350,000;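 active = significant combined selectivity score with lowered wild-type GFP, culture density cut under 30%, mutant RFP and density less affected; inactive = any of these conditions unmet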
S100A4 inh HTS: inhibitors of S100A4-myosin IIA peptide binding, primary screen, biochemical, fluorescence polarization, TAMRA-MyoIIA peptide; hit rate 0.14% among 360,000; inhibition, % at 10.7 µM; Protein S100-A4 (Homo sapiens), P26447; AID 652163, 2013;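 active = mean inhibition of at least 70% across replicates, with every replicate also reaching that level; inconclusive = mean inhibition reaches 70% but some replicates fall short; inactive = mean inhibition below 70%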
Target sequence (P26447 whole entry, looked up): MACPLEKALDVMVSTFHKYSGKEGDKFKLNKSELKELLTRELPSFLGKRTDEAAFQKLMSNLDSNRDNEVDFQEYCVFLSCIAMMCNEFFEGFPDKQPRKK
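Material: S100A4 monomer protein / Buffer or medium: 50 mM HEPES pH 7.2, 10 mM CaCl2, 100 mM KCl / Times: 5 min incubation before reading / Benchmarks: neutral control DMSO, positive control TFP / Reagent: labelled myosin peptide probe, 5 nM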
MLL AF4-AF9 inh: inhibitors of AF4 peptide binding to AF9, primary screen, biochemical, AlphaScreen, biotin-AF4 peptide, FLAG-AF9, single point; inhibition, % at 10 µM; AID 651704, 2012; Protein AF-9 (Homo sapiens), P42568; hit rate 0.47% among 350,000;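 active = every replicate reaching a set inhibition limit, whatever the replicate mean, cut at about 25% in these data; inconclusive = mean inhibition reaches that limit but some replicates miss it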;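 note: 0% = plate neutral control median and 100% = total signal loss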
Target sequence (P42568 whole entry, looked up): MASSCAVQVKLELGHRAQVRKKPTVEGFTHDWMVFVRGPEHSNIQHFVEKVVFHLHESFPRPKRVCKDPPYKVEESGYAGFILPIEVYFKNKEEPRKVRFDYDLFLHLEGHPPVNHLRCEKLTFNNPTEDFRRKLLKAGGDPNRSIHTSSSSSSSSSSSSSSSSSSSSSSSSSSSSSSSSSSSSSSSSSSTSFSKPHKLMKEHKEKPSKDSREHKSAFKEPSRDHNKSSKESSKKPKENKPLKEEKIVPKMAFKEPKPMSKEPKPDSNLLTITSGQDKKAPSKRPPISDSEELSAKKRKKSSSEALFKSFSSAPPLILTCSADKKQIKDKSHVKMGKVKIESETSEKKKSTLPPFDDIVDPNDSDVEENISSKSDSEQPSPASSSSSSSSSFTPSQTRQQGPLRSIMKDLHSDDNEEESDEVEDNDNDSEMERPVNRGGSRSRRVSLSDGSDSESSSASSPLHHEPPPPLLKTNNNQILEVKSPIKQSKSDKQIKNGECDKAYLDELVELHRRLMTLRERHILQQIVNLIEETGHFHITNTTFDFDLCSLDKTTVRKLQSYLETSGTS
Cneo AK release: Cryptococcus neoformans cell lysis inducers, primary screen, AK release luminescence, single concentration. C. neoformans lysis, adenylate kinase release luminescence, 4 h; normalised: neutral wells 0, clomiphene wells 100. lysis activity, % at 15 µM. hit rate 0.2% among 360,000. AID 651654, 2012;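 active = mean lysis activity across replicates of at least 80%, whatever share of replicates individually reach that level; inactive = mean lysis activity below 80%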
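Material: C. neoformans cells; Schedule: 4 h static compound exposure, 37 °C, read 1 h post-reagent; Measured by: adenylate kinase release luminescence; Read-out: signal increase indicating cell lysis; Controls: Clomiphene as positive lysis control.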
PfHsp90 set2: growth inhibition of PfHsp90-expressing yeast, primary screen, antimalarial PfHsp90 inhibitor project, S. cerevisiae, BacTiter-Glo luminescence, single point, set 2; BacTiter-Glo ATP, 48 h; yeast lacking PDR1 and PDR3 efflux regulators; inhibition, % at 9.4 µM; hit rate 0.32% among 310,000;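 active = every replicate shows inhibition above about 80%, whatever the replicate mean, limit read from the data; inconclusive = mean inhibition reaches the set limit but some replicate falls short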;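 note: 0% = DMSO neutral controls and 100% = 20 µM radicicol positive controls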
Starred values were filed as active, the others as inactive; ? = inconclusive; nt = not tested or not shown.

SMILES | DENV2 CPE rescue | Ecoli rRNA inh | S100A4 inh HTS | MLL AF4-AF9 inh | Cneo AK release | PfHsp90 set2
Cc1cc(-c2nn(-c3ccccc3F)cc2CN2CCN(c3ccncc3)CC2)c(C)s1 | -9 | -50 | -18 | 32* | 2 | 0
CCOc1ccc(N(CC(=O)Nc2cccc(C)c2)S(C)(=O)=O)cc1 | 43* | -4 | -5 | -4 | 7 | 17
COc1ccc2c(c1)sc(N)[n+]2Cc1cc(C)cc2cccnc12 | 71* | 25 | -2 | 6 | 5 | 11
Cn1cnc(S(=O)(=O)N2CCCC(c3cc(C(=O)Nc4ccc(F)c(Cl)c4)no3)C2)c1 (stereo not drawn) | 16 | -25* | -13 | 3 | 0 | nt
Cc1ccc(-c2cc(-c3ccc(C)cc3O)[nH]n2)cc1 | 1 | 2 | -9 | -4 | -1 | -12
COc1cccc(CN(C)C(=O)C23CC4CC(CC(NC(C)=O)(C4)C2)C3)c1OC | 10 | 2 | 1 | 0 | 13 | -47
O=C(CCN1CCCCC1)NCC[C@@H]1CC[C@@H](NS(=O)(=O)c2cccc(Cl)c2)[C@H](CO)O1 | nt | 4 | nt | nt | nt | nt
Cc1ccc(S(=O)(=O)N(C)C[C@H]2OCCCC[C@@H](C)Oc3ccc(NS(=O)(=O)c4c(C)noc4C)cc3C(=O)N([C@H](C)CO)C[C@H]2C)cc1 | 21* | -1 | 43 | 1 | 7 | nt
COc1ccc(OC)c(-c2cc(C(=O)NC3CCCC3)c3ccccc3n2)c1 | 36* | -7 | 0 | 2 | 0 | -10
CNC[C@H]1Oc2cc(C#CCOC)ccc2S(=O)(=O)N([C@H](C)CO)C[C@@H]1C | 2 | 5 | -18 | -2 | 0 | nt
O=C(NCCc1ccccc1)c1ccc(S(=O)(=O)N2CCCCC2)cc1 | -1 | 4 | -4 | -2 | 12 | nt
CN1OC[C@@H]2CN(Cc3ccc4c(c3)OCO4)[C@H](c3ccc(N4CCCCC4)cc3)C[C@@H]21 | 1 | -12 | -19 | 33* | -2 | nt
COc1ccc(C#Cc2ccc([C@H]3[C@H]4CN(C(=O)Nc5ccccc5)CCCCN4[C@H]3CO)cc2)cc1 | -2 | 0 | 119* | -8 | 44 | nt
COc1ccc(C#Cc2ccc([C@H]3[C@@H](CO)N4CCCCN(C(=O)Nc5cccc(F)c5)C[C@@H]34)cc2)cc1 | 13 | 4 | 1 | -5 | -3 | nt
Cc1noc(C)c1NC(=O)N(C)C[C@@H]1OCCCC[C@@H](C)Oc2ccc(NC(=O)Nc3ccc(F)cc3)cc2C(=O)N([C@@H](C)CO)C[C@H]1C | -3 | -3 | 5 | -2 | 0 | nt
O=C(C[C@@H]1CC[C@@H]2[C@H](COC[C@@H](O)CN2Cc2ccc(F)cc2)O1)NCCc1ccccc1 | 28* | -5 | 0 | 0 | 14 | nt
C[C@@H](NC(=O)C[C@@H]1CC[C@@H](NC(=O)C2CC2)[C@@H](CO)O1)c1ccccc1 | 10 | 3 | -8 | 0 | 55 | nt
Fc1ccc(CNC2CCN(Cc3ccccc3)CC2)cc1 | 35* | 4 | 0 | 5 | -5 | 8
CCN(CC)S(=O)(=O)c1cc(NC(=O)C(C)N(C)CC(=O)Nc2c(C)cccc2C)ccc1C (stereo not drawn) | nt | nt | nt | nt | 1 | -7
O=C(c1ccc2c(c1)OCO2)N1CCCCN2[C@H](CO)[C@@H](c3ccc(-c4ccccc4)cc3)[C@@H]2C1 | 27* | -57 | -2 | -7 | 1 | nt
Cc1ccc(S(=O)(=O)N(C)C[C@@H]2Oc3c(NC(=O)C4CCCCC4)cccc3C(=O)N([C@H](C)CO)C[C@@H]2C)cc1 | -12 | 4 | 109* | -4 | -2 | nt
COC(=O)c1ccccc1NC1c2ccccc2C(=O)N1c1cccnc1 (stereo not drawn) | 1 | -4 | -3 | 55* | 3 | -6
COc1cc(NC(=O)N2CCc3nc(Nc4cc(Cl)cc(Cl)c4)ncc3C2)cc(OC)c1OC | 47* | -5 | 0 | 1 | -1 | nt
COc1ccc2c3c([nH]c2c1)[C@H](CO)N(C(=O)Nc1cccc(F)c1)CC31CN(CC2CC2)C1 | 25* | -8 | 12 | 29* | nt | nt
COc1ccc(CN2[C@H](CO)[C@H]3c4ccccc4N(C(=O)NC(C)C)C[C@H]32)cc1 | -3 | 4 | 21 | -6 | -1 | nt
SMILES | DENV2 CPE rescue | Ecoli rRNA inh | S100A4 inh HTS | MLL AF4-AF9 inh | Cneo AK release | PfHsp90 set2
CN1c2ccc(-c3ccccc3)cc2[C@@H]2[C@@H](CCN2C(=O)c2cccc(F)c2)[C@@H]1CO | 5 | -19 | 130* | 2 | -1 | nt
CC=Cc1ccc2n(c1=O)C[C@H]1[C@H](CO)[C@@H](C(=O)NCc3ccccc3)[C@@H]2N1S(C)(=O)=O (mixture of isomers) | 1 | 0 | nt | 0 | -2 | nt
COC(=O)C1=C(C)N(Cc2ccccc2)C(=NCC(C)C)N[C@H]1c1cccc(F)c1 | 25* | -36 | -1 | 1 | 1 | 10
Cc1ccccc1OCC(=O)Nc1ccc(S(=O)(=O)N2CCCC2)cc1 | -8 | -18 | 114* | 1 | -3 | nt
CC(OC(=O)/C=C/c1cccc(Cl)c1)C(=O)NC1CCCCC1C (stereo not drawn) | 91* | 13 | 1 | -3 | -1 | 47
Cc1cc(C)cc(NC(=S)N2CCN(c3ccccn3)CC2)c1 | 0 | -22* | -38 | 2 | 1 | -20
Cc1ccccc1S(=O)(=O)NC(=O)C1(C)CCN1C(=O)CC(c1ccccc1)c1ccccc1 (stereo not drawn) | 38* | 8 | -4 | 0 | 1 | nt
O=C(CN1C(=O)C2CCCCC2C1=O)Nc1cccc(C(F)(F)F)c1 (stereo not drawn) | 4 | -15* | 0 | 1 | 0 | -13
CC(C)NC(=O)Nc1ccc2c(c1)CC(=O)N([C@H](C)CO)C[C@H](C)[C@@H](CN(C)S(=O)(=O)c1ccc(F)cc1)O2 | nt | -1 | nt | -2 | nt | nt
COc1ccc(CNCCC(c2ccc(OC(C)C)cc2)C(C)C)cc1OC (stereo not drawn) | nt | nt | nt | nt | 3 | 2
COc1ccc(-n2c(=O)c3c4c(sc3n3c(=S)[nH]nc23)CCC4)cc1 | 3 | -25* | 8 | nt | nt | 2
C/C(=N\N=C(/N)SC1CC(=O)N(c2ccc(Cl)c(Cl)c2)C1=O)c1cccs1 (stereo not drawn) | -1 | -39* | -7 | -4 | -1 | 3
COc1ccc(CN(C)C[C@@H]2OCCCC[C@@H](C)Oc3ccc(NS(=O)(=O)c4ccc(Cl)cc4)cc3C(=O)N([C@@H](C)CO)C[C@@H]2C)cc1 | 11 | 4 | -27 | 1 | 1 | nt
Cc1noc(C)c1S(=O)(=O)Nc1ccc2c(c1)CC(=O)N([C@@H](C)CO)C[C@H](C)[C@H](CN(C)S(=O)(=O)c1ccccc1)O2 | -3 | -2 | 3 | -2 | 0 | nt
O=C(O)c1cccc2c1Cc1cc(Cl)ccc1-2 | 6 | 15 | -1 | -1 | -1 | 107*
